From publication PMC7658932 (ACS Omega, 2020)

Key:
[1] = Radiolabeling efficiency/kinetics of chelators with ^177Lu; assay type: physicochemical; settings: 1 min, pH 5.5, RT, TLC, triplicate
How it was run: (§1)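 Test compound (20 μg) in Chelex-treated 0.25 M NH4OAc (pH 5.5) was mixed with 90YCl3 or 177LuCl3 (2.22 MBq, 60 μCi, in 0.05 M HCl) using acid-washed, metal-free plasticware. The mixture was shaken at 1000 rpm at RT for 1 h. Aliquots taken at set times were run on silica gel ITLC in acetonitrile/water 3:2 and scanned by radio-TLC. Complex ran at ~50 mm, free radionuclide at ~30 mm.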

[2] = Radiolabeling efficiency/kinetics of chelators with ^90Y; assay type: physicochemical; settings: pH 5.5, RT, TLC, triplicate
How it was run: as §1

## O=C(O)CN1CCN(CCN(CC(=O)O)CC(=O)O)CCN(CC(CCCc2ccc([N+](=O)[O-])cc2)N(CC(=O)O)CC(=O)O)CC1 (stereo not drawn) [3p-C-NEPA, 2-{[2-(4-{2-[Bis(carboxymethyl)amino]-5-(4-nitrophenyl)pentyl}-7-(carboxymethyl)-1,4,7-triazonan-1-yl)ethyl](carboxymethyl)amino}acetic acid]
[1]
  radiolabeling efficiency (%): > 97%
[2]; 1 min
  radiolabeling efficiency (%): > 97%
[2]; 10 min
  radiolabeling efficiency (%): > 99%
